System: Plasmodium falciparum
Test: Minimum inhibitory concentration against Plasmodium falciparum NF-54 after 40 hrs
Format: functional
How it was run: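 Rieckmann-type microassay. NF-54 is kept in RPMI-1640 with 25 mM Hepes, 1% D-glucose, 0.23% NaHCO3 and 10% heat-inactivated human serum, then synchronized to ring stage with 5% D-sorbitol. Ring-stage parasites at about 1% parasitemia and 3% hematocrit are exposed in duplicate to […] for 36–40 h at 37 °C in a candle jar. Maturation is read on Giemsa smears. MIC is the concentration that completely blocks schizont maturation.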

MIC, 64 µg/mL:
CC1(C)N=C(N)N=C(N)N1c1ccc(Cl)cc1 [CYCLOGUANIL]

MIC, 2 µg/mL:
COc1cc(-c2cc(SC)n(-c3nc(NC4CCCCC4)nc(NC4CCCCC4)n3)n2)cc(OC)c1OC
COc1ccc(-c2cc(SC)n(-c3nc(NCCN4CCOCC4)nc(NCCN4CCOCC4)n3)n2)cc1OC
COc1ccc(-c2cc(SC)n(-c3nc(N4CCN(Cc5ccccc5)CC4)nc(N4CCN(Cc5ccccc5)CC4)n3)n2)cc1OC
COc1cc(-c2cc(SC)n(-c3nc(NCc4ccccc4)nc(NCc4ccccc4)n3)n2)cc(OC)c1OC

MIC, 50 µg/mL:
COc1ccc(-c2cc(SC)n(-c3nc(NC4CCCCC4)nc(NC4CCCCC4)n3)n2)cc1OC
COc1ccc(-c2cc(SC)n(-c3nc(N4CCc5ccccc5C4)nc(N4CCc5ccccc5C4)n3)n2)cc1OC
COc1cc(-c2cc(SC)n(-c3nc(N4CCN(c5ccccc5)CC4)nc(N4CCN(c5ccccc5)CC4)n3)n2)cc(OC)c1OC
COc1cc(-c2cc(SC)n(-c3nc(N4CCN(Cc5ccccc5)CC4)nc(N4CCN(Cc5ccccc5)CC4)n3)n2)cc(OC)c1OC
COc1ccccc1CN1CCN(c2nc(N3CCN(Cc4ccccc4OC)CC3)nc(-n3nc(-c4cc(OC)c(OC)c(OC)c4)cc3SC)n2)CC1
COc1ccccc1CN1CCN(c2nc(N3CCN(Cc4ccccc4OC)CC3)nc(-n3nc(-c4ccc(OC)c(OC)c4)cc3SC)n2)CC1

MIC, > 50 µg/mL:
COc1cc(-c2cc(SC)n(-c3nc(N4CCc5ccccc5C4)nc(N4CCc5ccccc5C4)n3)n2)cc(OC)c1OC
COc1cc(-c2cc(SC)n(-c3nc(N4CCCCC4)nc(N4CCCCC4)n3)n2)cc(OC)c1OC
COc1ccc(-c2cc(SC)n(-c3nc(NCc4ccccc4)nc(NCc4ccccc4)n3)n2)cc1OC
COc1cc(-c2cc(SC)n(-c3nc(N4CCOCC4)nc(N4CCOCC4)n3)n2)cc(OC)c1OC

MIC, 1 µg/mL:
COc1cc(-c2cc(SC)n(-c3nc(Nc4ccccc4C)nc(Nc4ccccc4C)n3)n2)cc(OC)c1OC
COc1cc(-c2cc(SC)n(-c3nc(NCCN4CCOCC4)nc(NCCN4CCOCC4)n3)n2)cc(OC)c1OC

MIC, 10 µg/mL:
COc1cc(-c2cc(SC)n(-c3nc(NCCCN4CCOCC4)nc(NCCCN4CCOCC4)n3)n2)cc(OC)c1OC
COc1ccc(-c2cc(SC)n(-c3nc(NCCCN4CCOCC4)nc(NCCCN4CCOCC4)n3)n2)cc1OC
COc1ccc(-c2cc(SC)n(-c3nc(Nc4ccccc4C)nc(Nc4ccccc4C)n3)n2)cc1OC
COc1ccc(-c2cc(SC)n(-c3nc(N4CCCCC4)nc(N4CCCCC4)n3)n2)cc1OC
COc1ccc(-c2cc(SC)n(-c3nc(N4CCOCC4)nc(N4CCOCC4)n3)n2)cc1OC
COc1ccc(-c2cc(SC)n(-c3nc(N4CCN(c5ccccc5)CC4)nc(N4CCN(c5ccccc5)CC4)n3)n2)cc1OC
